Results reported in ChEMBL document CHEMBL4251626, “4β-amidotriazole linked podophyllotoxin congeners: DNA topoisomerase-IIα inhibition and potential anticancer agents for prostate cancer” (Eur J Med Chem, 2018).

Key:
HeLa = assay: Antiproliferative activity against human HeLa cells after 48 hrs by MTT assay; type: functional, cell-based
How it was run: (§1)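 Cells in DMEM/10% FBS pre-incubated 24 h at 37 °C, then compound-treated 48 h (10 mM DMSO stock diluted in medium). MTT (10 µL of 5 mg/mL) added for 4 h; formazan dissolved in DMSO, absorbance read at 570 nm. IC50 = 50% inhibitory concentration, mean of three individual experiments.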

MCF7 = assay: Antiproliferative activity against human MCF7 cells after 48 hrs by MTT assay; type: functional, cell-based; conditions: MCF7, 48 h; how it was run: as §1
DU-145 = assay: Antiproliferative activity against human DU145 cells after 48 hrs by MTT assay; type: functional, cell-based; conditions: DU-145, 48 h; how it was run: as §1
A549 = assay: Antiproliferative activity against human A549 cells after 48 hrs by MTT assay; type: functional, cell-based; conditions: A549, 48 h; how it was run: as §1
HepG2 = assay: Antiproliferative activity against human HepG2 cells after 48 hrs by MTT assay; type: functional, cell-based; conditions: HepG2, 48 h; how it was run: as §1
HT-29 = assay: Antiproliferative activity against human HT-29 cells after 48 hrs by MTT assay; type: functional, cell-based; conditions: HT-29, 48 h; how it was run: as §1
NIH3T3 = assay: Antiproliferative activity against mouse NIH/3T3 cells after 48 hrs by MTT assay; type: cell-based; conditions: NIH3T3, 48 h; how it was run: as §1

Row | Compound | IC50 (HeLa) | IC50 (MCF7) | IC50 (DU-145) | IC50 (A549) | IC50 (HepG2) | IC50 (HT-29) | IC50 (NIH3T3)
1 | COc1cc(OC)cc(-n2cc(C(=O)NC3c4cc5c(cc4[C@@H](c4cc(OC)c(OC)c(OC)c4)[C@H]4C(=O)OC[C@H]34)OCO5)nn2)c1 (single isomer, unassigned) | 17 µM | 8.66 µM | 11.7 µM | 17.7 µM | 13.8 µM | 19.6 µM | 77 µM
2 | COc1cc([C@@H]2c3cc4c(cc3C(NC(=O)c3cn(Cc5ccc(C(F)(F)F)cc5)nn3)[C@H]3COC(=O)[C@H]23)OCO4)cc(OC)c1OC (single isomer, unassigned) | 26.6 µM | 21.9 µM | 32.9 µM | 27.8 µM | 20.4 µM | 66.4 µM | 75.5 µM
3 | COc1cc([C@@H]2c3cc4c(cc3[C@H](O)[C@H]3COC(=O)[C@H]23)OCO4)cc(OC)c1OC [PODOFILOX] | 3.45 µM | 3.06 µM | 4.15 µM | 4.6 µM | 6.63 µM | 4.78 µM | 
4 | COc1cc([C@@H]2c3cc4c(cc3C(NC(=O)c3cn(Cc5ccccc5)nn3)[C@H]3COC(=O)[C@H]23)OCO4)cc(OC)c1OC (single isomer, unassigned) | 18.8 µM | 13.7 µM | 17.1 µM | 13.3 µM | 13.1 µM | 19.1 µM | 67 µM
5 | COc1cc(Cn2cc(C(=O)NC3c4cc5c(cc4[C@@H](c4cc(OC)c(OC)c(OC)c4)[C@H]4C(=O)OC[C@H]34)OCO5)nn2)cc(OC)c1OC (single isomer, unassigned) | 10.2 µM | 7.34 µM | 8.54 µM | 14.7 µM | 0.957 µM | 8.54 µM | 62 µM
6 | COc1cc(Cn2cc(C(=O)NC3c4cc5c(cc4[C@@H](c4cc(OC)c(OC)c(OC)c4)[C@H]4C(=O)OC[C@H]34)OCO5)nn2)cc(OC)c1 (single isomer, unassigned) | 25.8 µM | 13.9 µM | 14.6 µM | 32.4 µM | 14.2 µM | 27.4 µM | 81.3 µM
7 | COc1cc([C@@H]2c3cc4c(cc3C(NC(=O)c3cn(-c5cc(OC)c(OC)c(OC)c5)nn3)[C@H]3COC(=O)[C@H]23)OCO4)cc(OC)c1OC (single isomer, unassigned) | 10.2 µM | 7.34 µM | 8.54 µM | 14.7 µM | 0.957 µM | 8.54 µM | 79.6 µM
8 | COc1cc([C@@H]2c3cc4c(cc3C(NC(=O)c3cn(-c5ccccc5)nn3)[C@H]3COC(=O)[C@H]23)OCO4)cc(OC)c1OC (single isomer, unassigned) | 2.47 µM | 1.45 µM | 1.31 µM | 1.82 µM | 1.94 µM | 5.37 µM | 53.9 µM
9 | COc1cc([C@@H]2c3cc4c(cc3C(NC(=O)c3cn(Cc5ccc6c(c5)OCO6)nn3)[C@H]3COC(=O)[C@H]23)OCO4)cc(OC)c1OC (single isomer, unassigned) | 32.9 µM | 34.5 µM | 27.7 µM | 34.5 µM | 26.6 µM | 36.4 µM | 69.5 µM
10 | COc1ccc(-n2cc(C(=O)NC3c4cc5c(cc4[C@@H](c4cc(OC)c(OC)c(OC)c4)[C@H]4C(=O)OC[C@H]34)OCO5)nn2)cc1OC (single isomer, unassigned) | 18.6 µM | 8.04 µM | 14.5 µM | 12.2 µM | 11.7 µM | 15.1 µM | 66.2 µM
11 | COc1ccc(Cn2cc(C(=O)NC3c4cc5c(cc4[C@@H](c4cc(OC)c(OC)c(OC)c4)[C@H]4C(=O)OC[C@H]34)OCO5)nn2)cc1OC (single isomer, unassigned) | 12.4 µM | 12.2 µM | 13.5 µM | 19.6 µM | 12.7 µM | 13.5 µM | 83.8 µM
12 | COc1cc([C@@H]2c3cc4c(cc3C(NC(=O)c3cn(Cc5cccc(Oc6ccccc6)c5)nn3)[C@H]3COC(=O)[C@H]23)OCO4)cc(OC)c1OC (single isomer, unassigned) | 22.7 µM | 4.4 µM | 5.68 µM | 8.65 µM | 6.6 µM | 40.5 µM | 88.4 µM
13 | COc1cc([C@@H]2c3cc4c(cc3C(NC(=O)c3cn(Cc5ccc(Cl)cc5)nn3)[C@H]3COC(=O)[C@H]23)OCO4)cc(OC)c1OC (single isomer, unassigned) | 3.57 µM | 5.3 µM | 2.37 µM | 8.06 µM | 3.54 µM | 23.7 µM | 81.3 µM
14 | COc1cc([C@@H]2c3cc4c(cc3C(NC(=O)c3cn(-c5ccc6c(c5)OCO6)nn3)[C@H]3COC(=O)[C@H]23)OCO4)cc(OC)c1OC (single isomer, unassigned) | 47.7 µM | 7.61 µM | 8.92 µM | 0.974 µM | 9.94 µM | 17.9 µM | 67.2 µM
15 | COc1cc([C@@H]2c3cc4c(cc3C(NC(=O)c3cn(-c5ccc(F)cc5)nn3)[C@H]3COC(=O)[C@H]23)OCO4)cc(OC)c1OC (single isomer, unassigned) | 78.6 µM | 6.7 µM | 9.44 µM | 14.1 µM | 10.9 µM | 13.8 µM | 98.1 µM
16 | COc1cc([C@@H]2c3cc4c(cc3C(NC(=O)c3cn(Cc5ccc(F)cc5)nn3)[C@H]3COC(=O)[C@H]23)OCO4)cc(OC)c1OC (single isomer, unassigned) | 29 µM | 19.1 µM | 22.8 µM | 75.7 µM | 34.1 µM | 78.3 µM | 91.1 µM
17 | COc1cccc(Cn2cc(C(=O)NC3c4cc5c(cc4[C@@H](c4cc(OC)c(OC)c(OC)c4)[C@H]4C(=O)OC[C@H]34)OCO5)nn2)c1 (single isomer, unassigned) | 22.6 µM | 7.71 µM | 12.4 µM | 21.3 µM | 9.88 µM | 31.3 µM | 74.1 µM
18 | COc1ccc(Cn2cc(C(=O)NC3c4cc5c(cc4[C@@H](c4cc(OC)c(OC)c(OC)c4)[C@H]4C(=O)OC[C@H]34)OCO5)nn2)cc1 (single isomer, unassigned) | 3.46 µM | 3.32 µM | 1.76 µM | 5.82 µM | 1.96 µM | 17.5 µM | 67 µM
